Legend:
[1] = target: T1, Amyloid-beta precursor protein (Homo sapiens, UniProt P05067); test: Displacement of [3H]PIB from human amyloid beta (1 to 40) fibrils after 3 hrs by liquid scintillation counting
[2] = n-octanol-water partition coefficient, log P of the compound; assay type: physicochemical
[3] = tested on: Escherichia coli BL21(DE3); test: Inhibition of amyloid beta (1 to 42) aggregation in Escherichia coli competent cells BL21 (DE3) at 200 uM after overnight incubation by Thioflavin-S steady-state fluorescence assay
In short: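 Aβ42 (extra N-terminal Met) expressed from pET28a in E. coli BL21(DE3). Cells grown in M9 minimal medium with 50 μg/mL kanamycin and 25 μM Th-S (final), IPTG-induced or not, with compound at 200 μM final in DMSO, overnight at 37 °C, 1400 rpm. Th-S read at ex 440 nm, em 460–600 nm. Amyloid band = induced minus noninduced spectrum, normalized to OD600.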

[4] = Inhibition of amyloid beta (1 to 42) aggregation in vitro cell-free polymerization assay
[5] = target: T1, Amyloid-beta precursor protein; test: Inhibition of amyloid beta (1 to 42) (unknown origin) aggregation by Thioflavin-T fluorescence assay
[6] = target: T1, Amyloid-beta precursor protein; test: Inhibition of amyloid beta (1 to 42) (unknown origin) aggregation assessed as end-time for aggregation at 200 uM after 48 hrs by Thioflavin-T fluorescence assay
[7] = target: T1, Amyloid-beta precursor protein; test: Inhibition of recombinant amyloid beta (1 to 42) fibrils (unknown origin) by thioflavin-T fluorescence assay
[8] = target: T1, Amyloid-beta precursor protein; test: Inhibition of amyloid beta (1 to 42) (unknown origin) aggregation assessed as lag time at 200 uM in Escherichia coli BL21 (DE3) cells by Thioflavin-S staining time-course kinetics (reference value: 64.4 mins)
[9] = target: T1, Amyloid-beta precursor protein; test: Inhibition of amyloid beta (1 to 42) (unknown origin) aggregation assessed as half life for aggregation at 200 uM by Thioflavin-S fluorescence assay
[10] = target: T1, Amyloid-beta precursor protein; test: Inhibition of amyloid beta (1 to 42) (unknown origin) aggregation at 200 uM after 48 hrs by Thioflavin-T fluorescence assay relative to control
[11] = target: T1, Amyloid-beta precursor protein; test: Inhibition of amyloid beta (1 to 42) (unknown origin) aggregation assessed as apparent elongation constant at 200 uM after 48 hrs by Thioflavin-T fluorescence assay
[12] = n-octanol/water, read-out: logP

T1 sequence (P05067 whole entry): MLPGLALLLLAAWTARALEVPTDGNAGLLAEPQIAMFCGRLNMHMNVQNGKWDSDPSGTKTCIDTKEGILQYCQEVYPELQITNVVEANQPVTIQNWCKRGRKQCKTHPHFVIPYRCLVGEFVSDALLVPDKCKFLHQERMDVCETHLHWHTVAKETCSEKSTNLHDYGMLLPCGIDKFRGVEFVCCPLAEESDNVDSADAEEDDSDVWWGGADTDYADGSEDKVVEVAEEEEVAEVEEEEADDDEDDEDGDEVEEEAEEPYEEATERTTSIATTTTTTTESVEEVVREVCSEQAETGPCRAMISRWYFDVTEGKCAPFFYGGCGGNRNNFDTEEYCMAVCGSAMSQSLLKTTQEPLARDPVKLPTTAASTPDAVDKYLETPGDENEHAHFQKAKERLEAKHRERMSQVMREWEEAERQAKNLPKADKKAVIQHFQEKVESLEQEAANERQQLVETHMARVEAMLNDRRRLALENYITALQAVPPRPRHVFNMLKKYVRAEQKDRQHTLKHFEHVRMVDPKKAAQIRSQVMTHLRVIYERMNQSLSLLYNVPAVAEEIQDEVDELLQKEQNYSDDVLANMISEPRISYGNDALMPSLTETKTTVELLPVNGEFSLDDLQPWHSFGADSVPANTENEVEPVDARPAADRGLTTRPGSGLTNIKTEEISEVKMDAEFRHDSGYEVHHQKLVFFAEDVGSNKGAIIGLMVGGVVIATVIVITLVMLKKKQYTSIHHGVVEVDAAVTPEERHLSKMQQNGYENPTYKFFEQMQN

`CNc1ccc(-c2nc3ccc(O)cc3s2)cn1` gave a Kd [1] of 0.0084 µM and a logP [2, 12] of 2.7.

For `COc1cc(/C=C/C(=O)CC(=O)/C=C/c2ccc(O)c(OC)c2)ccc1O`, the inhibition [3] was 37.8%.

With `COc1ccc2[nH]cc(CCNC(C)=O)c2c1` the inhibition [3] was 7.5%.

Work on `COc1cccc(C=O)c1O` yielded an inhibition [3] of 18.5%.

Compound `O=C(/C=C/c1ccc(O)c(O)c1)O[C@H](Cc1ccc(O)c(O)c1)C(=O)O` has an inhibition [3] of 5.5%.

For `O=C1c2c(O)cc(O)cc2O[C@H](c2cc(O)c(O)c(O)c2)[C@H]1O` [AMPELOPSIN], the IC50 [4] was 25.3 µM and the IC50 [5] was 12.8 to 25.3 µM.

Compound `O=c1cc(-c2ccc(O)cc2)oc2cc(O)cc(O)c12` [APIGENIN] has a TIME [6] of 8.85 h, an IC50 [5] of 176 µM and an IC50 [7] of 23 to 39 µM. It also gave a Tlag [8] of 81.3 min, an inhibition [3] of 77.3% and a T1/2 [9] of 5.1 h. It also gave a logP [2, 12] of 2.2, an inhibition [10] of 52.7% and a Ke(app) [11] of 61.6 M⁻¹ s⁻¹.

In the case of `O=c1c(O)c(-c2ccccc2O)oc2cc(O)cc(O)c12` [DATISCETIN], the IC50 [4] is reported as 55.4 µM.

For `O=c1c(O)c(-c2ccccc2)oc2cc(O)cc(O)c12` [GALANGIN], the IC50 [4] was > 500 µM.

Work on `O=c1c(O)c(-c2ccc(O)cc2)oc2cc(O)cc(O)c12` [KAEMPFEROL] yielded an IC50 [4] of 75.1 µM.

Work on `O=c1c(O)c(-c2ccc(O)cc2O)oc2cc(O)cc(O)c12` [MORIN] yielded an IC50 [4] of 30.3 µM.

Work on `O=c1c(O)c(-c2ccc(O)c(O)c2)oc2cc(O)cc(O)c12` [QUERCETIN] yielded an IC50 [4] of 15.3 µM, an IC50 [5] of 125 µM and a Tlag [8] of 82.7 min. The inhibition [3] was 81.3%, the logP ([2]; octanol/water) was 2.7 and the inhibition [10] was 75.4%.
